35 molecules from ChEMBL document CHEMBL1142515, “Synthesis and evaluation of structurally constrained quinazolinone derivatives as potent and selective histamine H3 receptor inverse agonists” (J Med Chem, 2008) can be followed below.

In series [1] the target is T1, Histamine H3 receptor (Homo sapiens, UniProt Q9Y5N1). Nature of the series: Antagonist activity at human cloned histamine H3 receptor expressed in CHO-K1 cells assessed as inhibition of R-alpha-methylhistamine-induced [35S]GTPgammaS binding. The format is functional, cell-based. In general terms: GTPγS resists hydrolysis and so accumulates on activated G proteins.
T1 sequence (Q9Y5N1 whole entry): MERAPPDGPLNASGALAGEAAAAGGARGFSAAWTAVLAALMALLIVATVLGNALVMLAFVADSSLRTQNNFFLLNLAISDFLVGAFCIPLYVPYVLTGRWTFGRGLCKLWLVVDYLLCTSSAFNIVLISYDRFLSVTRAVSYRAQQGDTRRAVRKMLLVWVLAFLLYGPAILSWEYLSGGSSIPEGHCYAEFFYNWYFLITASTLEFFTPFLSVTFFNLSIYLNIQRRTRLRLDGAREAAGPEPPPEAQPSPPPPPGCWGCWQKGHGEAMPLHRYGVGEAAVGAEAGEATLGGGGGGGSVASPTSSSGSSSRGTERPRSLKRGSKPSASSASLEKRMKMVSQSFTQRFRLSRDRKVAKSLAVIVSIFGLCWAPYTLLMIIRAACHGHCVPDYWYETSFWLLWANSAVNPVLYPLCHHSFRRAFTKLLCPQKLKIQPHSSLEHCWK

Series [2] addresses Voltage-gated inwardly rectifying potassium channel KCNH2 (Homo sapiens, UniProt Q12809). As to the kind of experiment: Antagonist activity at human ERG in HEK293 cells assessed as inhibition of [35S]N-[(4R)-1'-[(2R)-6-cyano-1,2,3,4-tetrahydro-2-naphthalenyl]-3,4-dihydro-4-hydroxyspiro[2H-1-benzopyran-2,4'-piperidin]-6-yl]methanesulfonamide binding.
The subject of series [3] is LLC-PK1. Nature of the series: Ratio of permeability from apical to basolateral side over basolateral to apical side in pig LLC-PK1 cells expressing mouse MDR1a. The format is ADME, cell-based, Sus scrofa.
For series [4], the system named is Rhesus monkey. As to the kind of experiment: Oral bioavailability in rhesus monkey at 1 mg/kg. The following applies: in vivo. The format is ADME, organism-based, Macaca mulatta. In short, it runs like this: (§1)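 Male SD rats, male Beagle dogs, male rhesus monkeys given single doses iv (PEG400/EtOH/H2O 50/10/40) or po by gavage (0.5% methylcellulose suspension). Rats 1 mg/kg iv and 3 mg/kg po; dogs and monkeys 0.3 mg/kg iv and 1 mg/kg po. Plasma sampled at multiple times up to 24 h, deproteinized with ethanol plus internal standard. Mean of n = 3 animals/dose.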

Series [5] can be described thus: Oral bioavailability in Sprague-Dawley rat at 3 mg/kg. The class given is ADME, organism-based. The following applies: in vivo. The method, boiled down:
as §1

Series [6] can be described thus: Cmax in Sprague-Dawley rat at 1 mg/kg, iv and 3 mg/kg, po. The class given is ADME, organism-based. The following applies: in vivo. The method, boiled down: as §1
Series [7] has as its target T1, Histamine H3 receptor. Nature of the series: Displacement of [3H]N-alpha-methylhistamine from human recombinant histamine H3 receptor expressed in CHO-K1 cells. The format is cell-based.
The target of series [8] is Histamine H3 receptor (Mus musculus, UniProt P58406). As to the kind of experiment: Displacement of [3H]N-alpha-methylhistamine from mouse recombinant histamine H3 receptor.
Histamine H3 receptor (Mus musculus, UniProt P58406), sequence (P58406 whole entry): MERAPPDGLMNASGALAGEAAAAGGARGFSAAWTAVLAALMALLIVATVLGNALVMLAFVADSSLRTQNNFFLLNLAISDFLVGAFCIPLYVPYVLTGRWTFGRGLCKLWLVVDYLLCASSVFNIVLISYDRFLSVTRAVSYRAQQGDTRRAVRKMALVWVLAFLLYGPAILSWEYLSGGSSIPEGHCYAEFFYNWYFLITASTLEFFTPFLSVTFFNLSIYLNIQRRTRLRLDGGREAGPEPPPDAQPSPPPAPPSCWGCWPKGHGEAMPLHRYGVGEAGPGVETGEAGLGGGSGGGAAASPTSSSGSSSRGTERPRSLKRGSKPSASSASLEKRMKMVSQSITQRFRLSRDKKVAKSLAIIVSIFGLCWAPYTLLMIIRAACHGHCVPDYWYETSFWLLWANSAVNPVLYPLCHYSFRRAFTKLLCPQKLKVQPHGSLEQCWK
A further series concerns Brain. As to the kind of experiment: Drug level in Sprague-Dawley rat brain at 10 mg/kg, po after 2 hrs. The arrangement: dose 10 mg/kg, route oral. The conditions noted are these: in vivo. The format is ADME, organism-based. The method, boiled down: (§2)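 Male SD rats dosed orally at 10 mg/kg. Plasma, brain and CSF concentrations determined 2 h after dosing. Brain/plasma ratio taken from these levels. Mean of n = 3 animals.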

Series [9] is described as follows: Drug level in Sprague-Dawley rat cerebrospinal fluid at 10 mg/kg, po after 2 hrs. The class given is ADME, organism-based. Further details: dose 10 mg/kg, route oral. The conditions noted are these: read-out: Drug uptake. In short, it runs like this: as §2
Series [10] in a line: AUC (0 to infinity) in Sprague-Dawley rat at 3 mg/kg, po. The conditions noted are these: plasma. The arrangement: time infinity, dose 3 mg/kg, route oral. The class given is ADME, organism-based. In short, it runs like this: as §1
The test system of series [11] is Rhesus monkey. As to the kind of experiment: AUC (0 to infinity) in rhesus monkey at 1 mg/kg, po. The format is ADME, organism-based, Macaca mulatta, Plasma. The conditions noted are these: in vivo. Further details: time infinity, dose 1 mg/kg, route oral. The method, boiled down:
as §1

A short description of series [12]: Ratio of drug level in brain to plasma in Sprague-Dawley rat at 10 mg/kg, po after 2 hrs. The conditions noted are these: read-out: BPR. The arrangement: dose 10 mg/kg, route oral. The class given is ADME, organism-based. The method, boiled down: as §2
The nature of series [13]: Plasma clearance in Sprague-Dawley rat at 1 mg/kg, iv. The class given is ADME, organism-based. The arrangement: dose 1 mg/kg, route intravenous. The method, boiled down: as §1
Series [14] is described as follows: Cmax in rhesus monkey at 0.3 mg/kg, iv and 1 mg/kg, po. The class given is ADME, organism-based, Macaca mulatta. The following applies: in vivo. The method, boiled down: as §1
Series [15] has as its system Canis familiaris. As to the kind of experiment: Oral bioavailability in Beagle dog at 1 mg/kg. The format is ADME, organism-based, Canis lupus familiaris. The conditions noted are these: in vivo. In short, it runs like this: as §1
Series [16] deals with Histamine H3 receptor (Rattus norvegicus, UniProt Q9QYN8). As to the kind of experiment: Displacement of [3H]N-alpha-methylhistamine from rat recombinant histamine H3 receptor expressed in HEK293 cells. The class given is cell-based.
Histamine H3 receptor (Rattus norvegicus, UniProt Q9QYN8), sequence (Q9QYN8 whole entry): as the sequence (P58406 whole entry) above, with A15T, T286A, G290A, H387R, V389I counted along it
A short description of series [17]: Cmax in Beagle dog at 0.3 mg/kg, iv and 1 mg/kg, po. The class given is ADME, organism-based, Canis lupus familiaris. The conditions noted are these: in vivo. In short, it runs like this: as §1
Series [18] can be described thus: Ratio of drug level in cerebrospinal fluid to brain in Sprague-Dawley rat at 10 mg/kg, po after 2 hrs. The format is ADME, organism-based, CSF/Brain. Further details: dose 10 mg/kg, route oral. The conditions noted are these: in vivo.
A short description of series [19]: Plasma concentration in Sprague-Dawley rat at 10 mg/kg, po after 2 hrs. The class given is ADME, organism-based. Further details: dose 10 mg/kg, route oral. In short, it runs like this: as §2
The test system of series [20] is Canis familiaris. Nature of the series: AUC (0 to infinity) in Beagle dog at 1 mg/kg, po. The conditions noted are these: in vivo. The class given is ADME, organism-based, Canis lupus familiaris, Plasma. Further details: time infinity, dose 1 mg/kg, route oral. The method, boiled down:
as §1

Series [21] concerns LLC-PK1. Nature of the series: Ratio of permeability from apical to basolateral side over basolateral to apical side in pig LLC-PK1 cells expressing human MDR1. The class given is ADME, cell-based, Sus scrofa.

Voltage-gated inwardly rectifying potassium channel KCNH2, sequence (Q12809 whole entry): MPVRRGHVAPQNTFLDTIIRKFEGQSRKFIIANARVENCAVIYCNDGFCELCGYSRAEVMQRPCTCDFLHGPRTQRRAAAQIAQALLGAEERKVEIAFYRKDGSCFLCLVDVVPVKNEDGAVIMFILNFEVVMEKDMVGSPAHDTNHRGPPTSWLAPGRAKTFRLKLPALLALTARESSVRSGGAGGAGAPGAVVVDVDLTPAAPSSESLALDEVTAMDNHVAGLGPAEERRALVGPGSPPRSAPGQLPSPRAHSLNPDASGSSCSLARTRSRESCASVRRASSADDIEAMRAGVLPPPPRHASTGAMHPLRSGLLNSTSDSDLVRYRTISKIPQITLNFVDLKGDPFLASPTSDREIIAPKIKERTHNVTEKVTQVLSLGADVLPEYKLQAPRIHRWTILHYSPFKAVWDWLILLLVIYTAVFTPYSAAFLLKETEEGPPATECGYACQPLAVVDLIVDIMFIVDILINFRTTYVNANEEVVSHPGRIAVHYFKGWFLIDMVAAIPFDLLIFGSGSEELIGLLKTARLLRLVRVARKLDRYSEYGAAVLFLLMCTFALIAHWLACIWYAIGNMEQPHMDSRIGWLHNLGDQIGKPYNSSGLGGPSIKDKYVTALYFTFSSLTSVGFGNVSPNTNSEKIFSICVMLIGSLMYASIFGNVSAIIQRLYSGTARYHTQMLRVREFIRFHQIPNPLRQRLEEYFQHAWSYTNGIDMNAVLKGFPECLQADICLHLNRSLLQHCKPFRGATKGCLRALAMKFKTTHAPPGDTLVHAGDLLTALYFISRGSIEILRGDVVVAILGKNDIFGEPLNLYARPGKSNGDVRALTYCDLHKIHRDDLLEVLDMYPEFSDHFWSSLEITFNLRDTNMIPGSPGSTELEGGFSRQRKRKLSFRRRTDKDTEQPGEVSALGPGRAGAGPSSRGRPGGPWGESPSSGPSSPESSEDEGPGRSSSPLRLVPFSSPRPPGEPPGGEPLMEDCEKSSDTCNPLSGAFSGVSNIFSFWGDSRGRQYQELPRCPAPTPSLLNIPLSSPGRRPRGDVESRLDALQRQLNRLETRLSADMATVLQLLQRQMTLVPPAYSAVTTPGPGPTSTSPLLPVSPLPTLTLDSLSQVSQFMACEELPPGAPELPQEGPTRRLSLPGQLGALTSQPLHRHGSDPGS

On to `COc1ccc2c(=O)n(-c3ccc(OC4CCN(C5CCC5)CC4)cc3)c(C)nc2c1`, for which the IC50 at Histamine H3 receptor [1] is 1.8 nM; in series [2], over 10000 nM.
On to `Cc1nc2c(Cl)cccc2c(=O)n1-c1ccc(OC2CCN(C3CCC3)CC2)cc1`, for which, on Histamine H3 receptor [1], the IC50 is 1.7 nM.
On the same count and under the same terms, the result for `Cc1nc2cc(F)ccc2c(=O)n1-c1ccc(OC2CCN(C3CCC3)CC2)cc1` reads 1.3 nM.
On to `Cc1nc2ccccc2c(=O)n1-c1ccc(OC2CCC(N3CCCC3)C2)cc1` (stereo in doubt; 3b), for which the IC50 amounted to 8.6 nM at Histamine H3 receptor [1] and 10000 nM in series [2].
Consider `CCN1CCC(Oc2ccc(-n3c(C)nc4ccccc4c3=O)cc2)CC1`, for which the IC50 at Histamine H3 receptor [1] came to 49 nM.
Take `Cc1nc2cccc(Cl)c2c(=O)n1-c1ccc(OC2CCN(C3CCC3)CC2)cc1`: the figures for the IC50 (at Histamine H3 receptor [1]; in series [2]) were 0.34 nM and over 10000 nM, respectively.
In the case of `CCCN1CCC(Oc2ccc(-n3c(C)nc4ccccc4c3=O)cc2)CC1`, the IC50 at Histamine H3 receptor [1] is 60 nM.
On to `Cc1nc2ccccc2c(=O)n1-c1ccc(OC2CCNCC2)cc1`, for which the IC50 on Histamine H3 receptor [1] is over 1000 nM.
For `Cc1nc2ccccc2c(=O)n1-c1ccc(O[C@H]2CC[C@@H](N3CCCC3)CC2)cc1`, the IC50 on Histamine H3 receptor [1] was determined as 10 nM.
The same measure, in the same setting: then `CNC(=O)c1ccc(Oc2ccc3c(c2)CCN(C2CCC2)CC3)nc1` [GSK189254], with 0.55 nM.
With `Cc1nc2ccccc2c(=O)n1-c1ccc(OC2CCCN(C3CCC3)CC2)cc1` (centres undefined), the IC50 on Histamine H3 receptor [1] was 10 nM; in series [2], 7300 nM.
With `Cc1nc2ccccc2c(=O)n1-c1ccc(OC2CCN(C)CC2)cc1`, the IC50 at Histamine H3 receptor [1] was determined as 740 nM.
Same read-out and setting: the result for `Cc1nc2ccccc2c(=O)n1-c1ccc(OC2CCN(C(C)C)CC2)cc1` reads 14 nM; that for `Cc1nc2ccccc2c(=O)n1-c1ccc(OC2CCCN(C3CCCC3)CC2)cc1` (centres undefined), 7 nM.
As to `COc1ccc2nc(C)n(-c3ccc(OC4CCN(C5CCC5)CC4)cc3)c(=O)c2c1`, the half-maximal inhibitory concentration (IC50) is 1.5 nM on Histamine H3 receptor [1] and over 10000 nM in [2].
As for `Cc1nc2cnccc2c(=O)n1-c1ccc(OC2CCN(C3CCC3)CC2)cc1`, the IC50 is 1.8 nM at Histamine H3 receptor [1] and over 10000 nM in series [2].
Taken in the same sequence, the figures for `Cc1nc2ccccc2c(=O)n1-c1ccc(OC2CCC(N3CCCC3)C2)cc1` (stereo in doubt; 3a) were 3.4 nM and over 10000 nM.
Taken in the same sequence, the figures for `Cc1nc2cccnc2c(=O)n1-c1ccc(OC2CCN(C3CCC3)CC2)cc1` were 14 nM and over 10000 nM.
As for `COc1cccc2nc(C)n(-c3ccc(OC4CCN(C5CCC5)CC4)cc3)c(=O)c12`, the 50% inhibitory concentration (IC50) at Histamine H3 receptor [1] is 1.2 nM; in [2] it was over 10000 nM.
The matching figures for `Cc1nc2cc(F)c(F)cc2c(=O)n1-c1ccc(OC2CCN(C3CCC3)CC2)cc1`: 0.91 nM and over 10000 nM.
For the molecule `CCCCN1CCC(Oc2ccc(-n3c(C)nc4ccccc4c3=O)cc2)CC1`, the IC50 on Histamine H3 receptor [1] was determined as 91 nM.
Still for that read-out and setting: the result for `Cc1nc2c(F)cccc2c(=O)n1-c1ccc(OC2CCN(C3CCC3)CC2)cc1` reads 0.84 nM; that for `Cc1nc2ccccc2c(=O)n1-c1ccc(OC2CCN(C3CCCCC3)CC2)cc1`, 43 nM.
With `Cc1nc2ncccc2c(=O)n1-c1ccc(OC2CCN(C3CCC3)CC2)cc1`, the results for the IC50 (on Histamine H3 receptor [1]; in series [2]) were 1.6 nM and over 10000 nM, respectively.
Regarding `Cc1nc2cc(Cl)ccc2c(=O)n1-c1ccc(OC2CCN(C3CCC3)CC2)cc1`, the IC50 came to 3 nM at Histamine H3 receptor [1] and 3900 nM in [2].
Regarding `Cc1nc2ccncc2c(=O)n1-c1ccc(OC2CCN(C3CCC3)CC2)cc1`, the IC50 was 2 nM on Histamine H3 receptor [1] and over 10000 nM in series [2].
The matching figures for `Cc1nc2ccccc2c(=O)n1-c1ccc(OC2CCN(C3CCCC3)CC2)cc1`: 3.2 nM and over 10000 nM.
The matching figures for `Cc1nc2ccc(Cl)cc2c(=O)n1-c1ccc(OC2CCN(C3CCC3)CC2)cc1`: 1.5 nM and 5400 nM.
Regarding `Cc1nc2ccccc2c(=O)n1-c1ccc(OC2CCN(C3CCC3)CC2)cc1`, the IC50 at Histamine H3 receptor [1] was 1.5 nM; in [2], over 10000 nM.
On to `Cc1nc2ccccc2c(=O)n1-c1ccc(O[C@H]2CC[C@H](N3CCCC3)CC2)cc1`, for which the IC50 at Histamine H3 receptor [1] was found to be 813 nM.
On to `Cc1nc2ccccc2c(=O)n1-c1ccc(OC2CCN(C3CCCC3)C2)cc1` (centres undefined), for which, on Histamine H3 receptor [1], the IC50 amounted to 37 nM.
Turning to `Cc1cccc2nc(C)n(-c3ccc(OC4CCN(C5CCC5)CC4)cc3)c(=O)c12`, the values for the Ratio (in the series with LLC-PK1 [3]; in series [18]; in the series on LLC-PK1 [21]) were 1, 0.03 and 0.9, respectively. In addition, the IC50 is 0.27 nM on Histamine H3 receptor [1] and over 10000 nM in series [2]. The F was found to be 1% in the series with Rhesus monkey [4] and 76% in the series with Canis familiaris [15]. For the same molecule, in series [5], the bioavailability amounted to 40%. For the same molecule, the values for the Cmax in series [6], in series [14] and in series [17] were 560 nM, 20 nM and 1100 nM, respectively. In addition, the Ki on Histamine H3 receptor [7] was determined as 1.7 nM; at Histamine H3 receptor [8], 3.9 nM; on Histamine H3 receptor [16], 1.8 nM. In the series on Brain, this molecule registered a Drug uptake of 3.2 nmol/g. For the same molecule, the concentration at 2 h was determined as 100 nM in series [9] and 1400 nM in series [19]. The molecule further gave an AUC(0-inf) in series [10] of 2.33 µM·h. Also, the AUC was 0.08 µM·h in the series with Rhesus monkey [11] and 5.6 µM·h in the series on Canis familiaris [20]. Moreover, the Kp at 2 h in series [12] was found to be 2.3. For the same molecule, the clearance in series [13] came out at 25 mL/min/kg.
For the molecule `COc1cccc2c(=O)n(-c3ccc(OC4CCN(C5CCC5)CC4)cc3)c(C)nc12`, the half-inhibitory concentration (IC50) was 4.2 nM at Histamine H3 receptor [1] and over 10000 nM in [2].
As to `Cc1nc2ccccc2c(=O)n1-c1ccc(OC2CCN(C3CCC3)C2)cc1` (centres undefined), the IC50 on Histamine H3 receptor [1] is 103 nM.
As for `Cc1nc2ccc(F)cc2c(=O)n1-c1ccc(OC2CCN(C3CCC3)CC2)cc1`, the IC50 is 1.2 nM at Histamine H3 receptor [1] and over 10000 nM in series [2].

The term IC50 denotes the concentration needed to halve the response being measured. Usually bioavailability stands for dose-corrected exposure relative to a reference, in per cent. The Cmax is the peak of the concentration-time curve. Usually Ki stands for a measure of affinity in units of concentration, obtained from inhibition or displacement. Usually AUC(0-inf) stands for total exposure, with the tail of the curve extrapolated. As a reminder, the AUC is the area under the concentration-time curve, a measure of exposure. One may read the clearance as the volume of plasma or blood freed of the substance per unit of time.
